Results as given in ChEMBL document CHEMBL5154667, “Discovery of 9,10-dihydrophenanthrene derivatives as SARS-CoV-2 3CLpro inhibitors for treating COVID-19” (Eur J Med Chem, 2022).

Key:
[1] = target: T1, Replicase polyprotein 1ab (Severe acute respiratory syndrome coronavirus 2, UniProt P0DTD1); experiment: Inhibition of SARS-CoV-2 3CL protease using Dabcyl-KNSTLQSGLRKE-Edan as substrate incubated for 30 mins and measured by FRET assay
Outline: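 Recombinant SARS-CoV-2 3CLpro, expressed and purified in-house, at 4 μg/mL final. Preincubated with compound (in DMSO) for 30 min at 37 °C in 0.1 M PBS pH 7.4 with 1 mM EDTA. Mean ± SD of at least three independent experiments.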

[2] = target: T1, Replicase polyprotein 1ab; experiment: Mixed type inhibition of SARS-CoV-2 3CL protease using Dabcyl-KNSTLQSGLRKE-Edan as substrate incubated for 30 mins and measured by Lineweaver-Burk plot analysis
[3] = Stability in human plasma measured by LC-UV analysis; format: ADME, cell-free
Outline: (§1)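 Incubated at 37 °C in 100 mM PBS pH 7.4, as printed for the human plasma stability test. Sampled at 0, 15, 30 min and 1–12 h; proteins precipitated with cold acetonitrile. Centrifuged at 20,000×g, 4 °C, 30 min; supernatant analysed by LC-UV.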

[4] = Metabolic stability in human liver microsomes assessed as CYP-mediated metabolism at 20 uM and measured as half-life by LC-UV analysis; format: ADME, Microsome
[5] = target: Replicase polyprotein 1ab (Severe acute respiratory syndrome-related coronavirus, UniProt P0C6X7); experiment: Inhibition of SARS-CoV 3CL protease using Dabcyl-KNSTLQSGLRKE-Edan as substrate incubated for 30 mins and measured by FRET assay
Outline: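 SARS-CoV 3CLpro, expressed and purified in-house like the SARS-CoV-2 enzyme, at 30 μg/mL final. Preincubated with compound for 30 min at 37 °C in 0.1 M PBS pH 7.4 with 1 mM EDTA. Mean ± SD of at least three independent runs.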

[6] = Stability of the compound in simulated gastric fluid; format: ADME; settings: simulated gi fluid
Outline: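 Simulated gastric fluid: pepsin 400 mg and 656 μL 1 M HCl in 40 mL water. Analyte 20 μM in SGF at 37 °C, sampled 0–90 min. Quenched with equal volume cold acetonitrile, centrifuged (20,000×g, 4 °C, 30 min), analysed by LC-UV.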

[7] = Metabolic stability in human liver microsomes assessed as UGT-mediated metabolism at 20 uM and measured as half-life by LC-UV analysis; format: ADME, Microsome
Outline: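 Phase II: compound 20 μM with HLMs 0.2 mg/mL in 50 mM Tris-HCl pH 7.4 with 5 mM MgCl₂. After 3 min at 37 °C, started with 2 mM UDPGA. Quenched with cold acetonitrile at 0–90 min, centrifuged, supernatant analysed by LC-UV for half-life. 7-Hydroxycoumarin was the reference substrate.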

[8] = Stability in human plasma assessed as half-life measured by LC-UV analysis; format: ADME, cell-free; outline: as §1

Row | SMILES | IC50 [1] [µM] | further results
1 | CC(=O)OCC1Cc2c(-c3ccncn3)cccc2-c2c(O)ccc(C)c21 (stereo not given) | > 100 | –
2 | CC(=O)OCC1Cc2c(-c3cc(-c4ccccc4)ccn3)cccc2-c2c(O)ccc(C3CCCCC3)c21 (stereo not given) | 8.54 | –
3 | CC(=O)OCC1Cc2c(-c3ccccn3)ccc(C)c2-c2c(O)ccc(C)c21 (stereo not given) | > 100 | –
4 | CC(=O)OCC1Cc2c(-c3ncccn3)cccc2-c2c(O)ccc(C)c21 (stereo not given) | > 100 | –
5 | CC(=O)OCC1Cc2c(-c3ccc(Br)cn3)cccc2-c2c(O)ccc(-c3ccc(Br)cc3)c21 (stereo not given) | 6.73 | –
6 | CC(=O)OCC1Cc2c(-c3ccc(Cl)cn3)cccc2-c2c(O)ccc(C)c21 (stereo not given) | 35.8 | –
7 | CC(=O)OCC1Cc2c(cccc2-c2ncnc3c2ncn3CC2CC2)-c2c(O)ccc(C)c21 (stereo not given) | > 100 | –
8 | CC(=O)OCC1Cc2c(-c3ccccn3)cccc2-c2c(O)ccc(-c3ccc(C#N)cc3)c21 (stereo not given) | 19.3 | –
9 | OCC1Cc2c(-c3cc(-c4ccccc4)ccn3)cccc2-c2c(O)ccc(-c3ccc(Br)cc3)c21 (stereo not given) | 1.55 | Ki [2]: 6.09 µM; Stability [3]: Stable; t1/2 [4]: > 1.5 h; IC50 [5]: 5.35 µM; Stability [6]: Stable; t1/2 [7]: > 1.5 h
10 | CC(=O)OCC1Cc2c(-c3cc(Cl)ccn3)cccc2-c2c(O)ccc(-c3ccc(Br)cc3)c21 (stereo not given) | 4.79 | IC50 [5]: 5.44 µM
11 | COc1ccc(-c2ccccn2)c2c1-c1c(O)ccc(C)c1C(COC(C)=O)C2 (stereo not given) | > 100 | –
12 | CC(=O)OCC1Cc2c(-c3cc(C=O)ccn3)cccc2-c2c(O)ccc(-c3ccc(Br)cc3)c21 (stereo not given) | 3.32 | IC50 [5]: 3.2 µM
13 | OCC1Cc2c(-c3ccc(F)cn3)cccc2-c2c(O)ccc(-c3ccc(Br)cc3)c21 (stereo not given) | 5.39 | –
14 | O=Cc1ccnc(-c2cccc3c2CC(CO)c2c(-c4ccc(Br)cc4)ccc(O)c2-3)c1 (stereo not given) | 1.81 | Ki [2]: 7.64 µM; t1/2 [4]: 32.09 h; IC50 [5]: 5.32 µM; t1/2 [8]: 8.97 h; Stability [6]: Stable; t1/2 [7]: 81.88 h
15 | CC(=O)OCC1Cc2c(-c3cc(C#N)ccn3)cccc2-c2c(O)ccc(-c3ccc(Br)cc3)c21 (stereo not given) | 10.3 | –
16 | CC(=O)OCC1Cc2c(-c3ccccn3)ccc(Br)c2-c2c(O)ccc(C)c21 (stereo not given) | > 100 | –
17 | CC(=O)OCC1Cc2c(-c3cc(N4CCCC4)ccn3)cccc2-c2c(O)ccc(-c3ccc(Br)cc3)c21 (stereo not given) | 11.2 | –
18 | CC(=O)OCC1Cc2c(-c3ccc(NCc4ccccc4)cn3)cccc2-c2c(O)ccc(-c3ccc(Br)cc3)c21 (stereo not given) | 3.31 | IC50 [5]: 5.79 µM
19 | CC(=O)OCC1Cc2c(cccc2-n2cccn2)-c2c(O)ccc(C)c21 (stereo not given) | > 100 | –
20 | CC(=O)OCC1Cc2c(-c3ccc(C)cn3)cccc2-c2c(O)ccc(-c3ccc(Br)cc3)c21 (stereo not given) | 5.25 | –
21 | CC(=O)OCC1Cc2c(-c3ccccn3)cc(C)cc2-c2c(O)ccc(C)c21 (stereo not given) | 57.7 | –
22 | C=CCn1cnc2c(-c3cccc4c3CC(COC(C)=O)c3c(C)ccc(O)c3-4)ncnc21 (stereo not given) | > 100 | –
23 | CC(=O)OCC1Cc2c(-c3cc(C)ccn3)cccc2-c2c(O)ccc(C)c21 (stereo not given) | 68.2 | –
24 | CC(=O)OCC1Cc2c(-c3ccccn3)cccc2-c2c(O)ccc(C3CCCCC3)c21 (stereo not given) | 9.06 | –
25 | CC(=O)OCC1Cc2c(-c3ccc(Cl)cn3)cccc2-c2c(O)ccc(-c3ccc(Br)cc3)c21 (stereo not given) | 2.72 | IC50 [5]: 4.06 µM
26 | CC(=O)OCC1Cc2c(cccc2-c2nccc3ccccc23)-c2c(O)ccc(C)c21 (stereo not given) | 14.2 | –
27 | CC(=O)OCC1Cc2c(-c3cc(N4CCOCC4)ccn3)cccc2-c2c(O)ccc(-c3ccc(Br)cc3)c21 (stereo not given) | 7.39 | –

Row | SMILES | IC50 [1] [µM] | further results
28 | CC(=O)OCC1Cc2c(-c3ccc(N(C)C)cn3)cccc2-c2c(O)ccc(-c3ccc(Br)cc3)c21 (stereo not given) | 3.66 | IC50 [5]: 5.92 µM
29 | CC(=O)OCC1Cc2c(-c3ccc(F)cn3)cccc2-c2c(O)ccc(C)c21 (stereo not given) | 66.8 | –
30 | N#Cc1ccc(-c2cccc3c2CC(CO)c2c(-c4ccc(Br)cc4)ccc(O)c2-3)nc1 (stereo not given) | 10.7 | –
31 | CC(=O)OCC1Cc2c(-c3ccc(C(C)=O)cn3)cccc2-c2c(O)ccc(-c3ccc(Br)cc3)c21 (stereo not given) | 5.83 | –
32 | CC(=O)OCC1Cc2c(-c3ccc(C#N)cn3)cccc2-c2c(O)ccc(-c3ccc(Br)cc3)c21 (stereo not given) | 2.78 | IC50 [5]: 7.12 µM
33 | CC(=O)OCC1Cc2c(ccc(C)c2-c2ccccn2)-c2c(O)ccc(C)c21 (stereo not given) | 53.8 | –
34 | CC(=O)OCC1Cc2c(-c3ccccn3)cccc2-c2c(O)ccc(C)c21 (stereo not given) | 61.2 | –
35 | CCc1ccc(O)c2c1C(COC(C)=O)Cc1c(-c3ccccn3)cccc1-2 (stereo not given) | 33.1 | –
36 | CC(=O)OCC1Cc2c(-c3ccccn3)cccc2-c2c(O)ccc(Cc3ccccc3)c21 (stereo not given) | 11.4 | –
37 | OCC1Cc2c(-c3ccc(Cl)cn3)cccc2-c2c(O)ccc(-c3ccc(Br)cc3)c21 (stereo not given) | 4.71 | IC50 [5]: 10.5 µM
38 | CC(=O)OCC1Cc2c(-c3ccccn3)cccc2-c2c(O)ccc(-c3ccc(Br)cc3)c21 (stereo not given) | 6.44 | –
39 | CC(=O)OCC1Cc2c(-c3cc(-c4ccccc4)ccn3)cccc2-c2c(O)ccc(C)c21 (stereo not given) | 5.65 | –
40 | CC(=O)OCC1Cc2c(-c3ncccc3C)cccc2-c2c(O)ccc(C)c21 (stereo not given) | 58.9 | –
41 | CC(=O)OCC1Cc2c(-c3ccc(F)cn3)cccc2-c2c(O)ccc(-c3ccc(Br)cc3)c21 (stereo not given) | 4.29 | IC50 [5]: 7.81 µM
42 | CC(=O)OCC1Cc2c(-c3ccc(C=O)cn3)cccc2-c2c(O)ccc(-c3ccc(Br)cc3)c21 (stereo not given) | 8.89 | –
43 | CC(=O)OCC1Cc2c(-c3ccccn3)ccc(F)c2-c2c(O)ccc(C)c21 (stereo not given) | > 100 | –
44 | CC(=O)OCC1Cc2c(-c3ccccn3)ccc(Cl)c2-c2c(O)ccc(C)c21 (stereo not given) | 85.6 | –
45 | CC(=O)OCC1Cc2c(-c3cc(-c4ccccc4)ccn3)cccc2-c2c(O)ccc(-c3ccc(Br)cc3)c21 (stereo not given) | 2.46 | IC50 [5]: 17.7 µM
46 | CC(=O)OCC1Cc2c(-c3ccccn3)cccc2-c2c(O)ccc(C(C)C)c21 (stereo not given) | 29.5 | –
47 | CC(=O)OCC1Cc2c(-c3ccc4ccccc4n3)cccc2-c2c(O)ccc(C)c21 (stereo not given) | 13.8 | –
48 | CC(=O)OCC1Cc2c(-c3ccc(Br)cn3)cccc2-c2c(O)ccc(C)c21 (stereo not given) | 18.5 | –
49 | CC(=O)OCC1Cc2c(-c3cc(C)ccn3)cccc2-c2c(O)ccc(-c3ccc(Br)cc3)c21 (stereo not given) | 9.82 | –
50 | CC(=O)OCC1Cc2c(-c3cc4ccccc4cn3)cccc2-c2c(O)ccc(C)c21 (stereo not given) | 12 | –
51 | CC(=O)OCC1Cc2c(-c3ccc(S(C)(=O)=O)cn3)cccc2-c2c(O)ccc(-c3ccc(Br)cc3)c21 (stereo not given) | 6.65 | –
52 | CC(=O)OCC1Cc2c(-c3ccc(-c4ccccc4)cn3)cccc2-c2c(O)ccc(-c3ccc(Br)cc3)c21 (stereo not given) | 8.28 | –
53 | C[C@]12CC[C@H]3[C@@H](CCC4=CC(=O)CC[C@@]43C)[C@@H]1CC[C@@H]2O [TESTOSTERONE] | – | t1/2 [4]: 0.4603 h
54 | O=c1ccc2ccc(O)cc2o1 [UMBELLIFERONE] | – | t1/2 [7]: 0.2588 h
